Experiments:
[1] = biological target: Cyclin-dependent kinase 1 (Homo sapiens) (UniProt P06493); assay: Inhibition of CDK1 at 10 uM by HTRF assay relative to control
Summary of the method: (§1)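 HTRF kinase assay, one panel of kinases. Inhibitor stock 50 µM in 100% DMSO; tested at 10 µM. ATP and substrate at final levels near Km. Final buffer: 50 mM Hepes/NaOH pH 7.4, 40 µM Na3VO4, 0.005% Tween-20, 1 mM DTT, MnCl2 or MgCl2 at kinase-dependent levels. Started by adding ATP/substrate. Reaction run at room temperature, time varied by kinase. Detection mix in 50 mM Hepes pH 7.4, 0.1% BSA, 150 mM KF, incubated ≥1 h at room temperature. Activity expressed as % of uninhibited control; n=2.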

[2] = biological target: T1, Serine/threonine-protein kinase Chk1 (Homo sapiens) (UniProt O14757); assay: Inhibition of CHK1 at 10 uM by HTRF assay relative to control; summary of the method: as §1
T1 sequence (whole entry): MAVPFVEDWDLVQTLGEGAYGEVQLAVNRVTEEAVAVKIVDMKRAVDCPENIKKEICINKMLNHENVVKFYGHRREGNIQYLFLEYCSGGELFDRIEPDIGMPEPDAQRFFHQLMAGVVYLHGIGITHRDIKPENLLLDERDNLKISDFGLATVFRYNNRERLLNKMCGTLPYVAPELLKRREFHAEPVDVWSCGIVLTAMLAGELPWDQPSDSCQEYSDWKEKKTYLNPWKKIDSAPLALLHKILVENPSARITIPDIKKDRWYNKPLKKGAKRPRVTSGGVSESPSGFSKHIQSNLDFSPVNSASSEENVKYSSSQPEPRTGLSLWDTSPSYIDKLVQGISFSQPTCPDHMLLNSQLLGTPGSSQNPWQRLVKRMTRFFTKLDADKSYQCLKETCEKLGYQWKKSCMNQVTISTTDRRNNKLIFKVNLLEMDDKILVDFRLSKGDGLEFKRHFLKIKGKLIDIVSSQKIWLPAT

[3] = biological target: Protein-tyrosine kinase 6 (Homo sapiens) (UniProt Q13882); assay: Inhibition of Brk at 10 uM by HTRF assay relative to control; summary of the method: as §1
[4] = Inhibition of PKA at 10 uM by HTRF assay relative to control; summary of the method: as §1
[5] = biological target: Tyrosine-protein kinase Lyn (Homo sapiens) (UniProt P07948); assay: Inhibition of Lyn at 10 uM by HTRF assay relative to control; summary of the method: as §1
[6] = biological target: Cyclin-dependent kinase 2 (Homo sapiens) (UniProt P24941); assay: Inhibition of CDK2 at 10 uM by HTRF assay relative to control; summary of the method: as §1
[7] = biological target: High affinity nerve growth factor receptor (Homo sapiens) (UniProt P04629); assay: Inhibition of TrkA at 10 uM by HTRF assay relative to control; summary of the method: as §1
[8] = biological target: Mitogen-activated protein kinase 1 (Homo sapiens) (UniProt P28482); assay: Inhibition of ERK2 at 10 uM by HTRF assay relative to control; summary of the method: as §1
[9] = biological target: Fibroblast growth factor receptor 1 (Homo sapiens) (UniProt P11362); assay: Inhibition of FGFR1 at 10 uM by HTRF assay relative to control; summary of the method: as §1
[10] = biological target: MAP kinase-activated protein kinase 2 (Homo sapiens) (UniProt P49137); assay: Inhibition of MAPKAPK2 at 10 uM by HTRF assay relative to control; summary of the method: as §1
[11] = biological target: Ribosomal protein S6 kinase beta-1 (Homo sapiens) (UniProt P23443); assay: Inhibition of p70S6K at 10 uM by HTRF assay relative to control; summary of the method: as §1
[12] = biological target: T2, Tyrosine-protein kinase JAK3 (Homo sapiens) (UniProt P52333); assay: Inhibition of JAK3 at 10 uM by HTRF assay relative to control; summary of the method: as §1
T2 sequence (whole entry): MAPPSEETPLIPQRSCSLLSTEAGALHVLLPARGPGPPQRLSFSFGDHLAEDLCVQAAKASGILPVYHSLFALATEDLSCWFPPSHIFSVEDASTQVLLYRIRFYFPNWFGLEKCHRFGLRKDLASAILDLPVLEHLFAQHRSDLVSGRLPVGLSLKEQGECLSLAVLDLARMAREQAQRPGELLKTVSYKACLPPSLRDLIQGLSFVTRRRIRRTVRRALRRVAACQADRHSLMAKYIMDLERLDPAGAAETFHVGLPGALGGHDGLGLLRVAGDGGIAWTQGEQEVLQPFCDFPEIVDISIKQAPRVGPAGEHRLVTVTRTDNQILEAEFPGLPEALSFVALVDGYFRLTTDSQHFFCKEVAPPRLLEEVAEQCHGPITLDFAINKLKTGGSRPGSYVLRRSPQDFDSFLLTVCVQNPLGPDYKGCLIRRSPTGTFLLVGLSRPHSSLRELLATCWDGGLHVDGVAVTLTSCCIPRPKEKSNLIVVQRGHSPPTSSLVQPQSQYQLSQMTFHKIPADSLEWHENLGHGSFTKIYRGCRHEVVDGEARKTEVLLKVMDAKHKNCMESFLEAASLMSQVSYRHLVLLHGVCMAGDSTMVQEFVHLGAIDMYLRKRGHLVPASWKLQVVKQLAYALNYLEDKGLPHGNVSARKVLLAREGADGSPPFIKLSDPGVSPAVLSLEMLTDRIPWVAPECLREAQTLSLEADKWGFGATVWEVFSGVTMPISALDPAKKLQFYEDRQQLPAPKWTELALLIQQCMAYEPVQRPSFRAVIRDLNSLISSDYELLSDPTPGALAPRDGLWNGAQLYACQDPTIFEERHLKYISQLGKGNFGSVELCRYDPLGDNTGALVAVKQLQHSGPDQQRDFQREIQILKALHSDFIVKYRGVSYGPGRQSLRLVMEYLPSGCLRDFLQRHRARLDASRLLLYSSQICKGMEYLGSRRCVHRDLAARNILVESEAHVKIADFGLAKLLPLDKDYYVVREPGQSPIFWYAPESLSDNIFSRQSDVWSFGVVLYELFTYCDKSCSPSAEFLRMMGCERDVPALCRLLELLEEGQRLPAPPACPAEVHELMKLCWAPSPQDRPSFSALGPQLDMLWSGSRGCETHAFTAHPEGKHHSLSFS

Fibroblast growth factor receptor 1 (Homo sapiens), sequence (P11362 22-822 limits assumed): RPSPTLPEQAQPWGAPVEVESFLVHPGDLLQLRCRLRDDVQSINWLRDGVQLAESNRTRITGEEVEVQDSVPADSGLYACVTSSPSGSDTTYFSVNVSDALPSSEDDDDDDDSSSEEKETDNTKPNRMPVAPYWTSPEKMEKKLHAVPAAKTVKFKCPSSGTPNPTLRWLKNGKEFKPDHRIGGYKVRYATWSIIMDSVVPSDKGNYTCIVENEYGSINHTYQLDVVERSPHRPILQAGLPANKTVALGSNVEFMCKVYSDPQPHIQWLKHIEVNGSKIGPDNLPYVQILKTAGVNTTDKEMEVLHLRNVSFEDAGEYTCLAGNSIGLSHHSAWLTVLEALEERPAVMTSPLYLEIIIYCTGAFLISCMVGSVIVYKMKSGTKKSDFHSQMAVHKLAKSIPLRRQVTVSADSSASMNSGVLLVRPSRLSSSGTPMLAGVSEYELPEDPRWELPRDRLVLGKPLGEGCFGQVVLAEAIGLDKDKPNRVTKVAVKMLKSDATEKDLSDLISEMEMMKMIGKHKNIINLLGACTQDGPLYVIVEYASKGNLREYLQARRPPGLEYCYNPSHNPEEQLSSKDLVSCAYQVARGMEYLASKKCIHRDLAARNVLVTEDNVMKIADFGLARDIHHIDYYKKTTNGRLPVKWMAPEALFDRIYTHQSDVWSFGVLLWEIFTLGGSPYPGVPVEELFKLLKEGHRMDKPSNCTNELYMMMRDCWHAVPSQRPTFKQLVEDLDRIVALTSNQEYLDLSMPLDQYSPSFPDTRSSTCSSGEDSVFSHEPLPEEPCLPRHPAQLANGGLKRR
Protein-tyrosine kinase 6 (Homo sapiens), sequence (Q13882 whole entry, looked up): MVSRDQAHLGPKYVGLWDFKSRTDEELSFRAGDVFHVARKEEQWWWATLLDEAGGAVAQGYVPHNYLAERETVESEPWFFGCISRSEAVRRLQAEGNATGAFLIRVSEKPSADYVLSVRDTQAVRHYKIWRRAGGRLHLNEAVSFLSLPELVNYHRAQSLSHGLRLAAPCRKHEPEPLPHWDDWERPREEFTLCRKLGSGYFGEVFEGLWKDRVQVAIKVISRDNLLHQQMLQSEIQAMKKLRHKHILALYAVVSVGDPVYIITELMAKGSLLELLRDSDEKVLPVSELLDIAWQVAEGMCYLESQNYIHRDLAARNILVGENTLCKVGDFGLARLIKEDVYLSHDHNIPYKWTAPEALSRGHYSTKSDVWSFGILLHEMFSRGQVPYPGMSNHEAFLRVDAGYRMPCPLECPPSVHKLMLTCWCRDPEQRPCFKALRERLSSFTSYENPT
MAP kinase-activated protein kinase 2 (Homo sapiens), sequence (P49137 whole entry, looked up): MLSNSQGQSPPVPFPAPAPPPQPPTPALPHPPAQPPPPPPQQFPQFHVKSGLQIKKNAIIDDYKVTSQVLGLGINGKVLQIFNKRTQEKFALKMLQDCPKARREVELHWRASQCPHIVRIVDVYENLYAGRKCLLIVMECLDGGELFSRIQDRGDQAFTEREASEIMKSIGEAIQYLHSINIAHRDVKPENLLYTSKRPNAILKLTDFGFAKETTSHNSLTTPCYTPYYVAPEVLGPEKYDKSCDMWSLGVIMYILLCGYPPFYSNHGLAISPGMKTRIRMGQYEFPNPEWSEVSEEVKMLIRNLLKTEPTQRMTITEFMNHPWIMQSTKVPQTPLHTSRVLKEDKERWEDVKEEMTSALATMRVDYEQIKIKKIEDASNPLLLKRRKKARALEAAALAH
Ribosomal protein S6 kinase beta-1 (Homo sapiens), sequence (P23443 whole entry, looked up): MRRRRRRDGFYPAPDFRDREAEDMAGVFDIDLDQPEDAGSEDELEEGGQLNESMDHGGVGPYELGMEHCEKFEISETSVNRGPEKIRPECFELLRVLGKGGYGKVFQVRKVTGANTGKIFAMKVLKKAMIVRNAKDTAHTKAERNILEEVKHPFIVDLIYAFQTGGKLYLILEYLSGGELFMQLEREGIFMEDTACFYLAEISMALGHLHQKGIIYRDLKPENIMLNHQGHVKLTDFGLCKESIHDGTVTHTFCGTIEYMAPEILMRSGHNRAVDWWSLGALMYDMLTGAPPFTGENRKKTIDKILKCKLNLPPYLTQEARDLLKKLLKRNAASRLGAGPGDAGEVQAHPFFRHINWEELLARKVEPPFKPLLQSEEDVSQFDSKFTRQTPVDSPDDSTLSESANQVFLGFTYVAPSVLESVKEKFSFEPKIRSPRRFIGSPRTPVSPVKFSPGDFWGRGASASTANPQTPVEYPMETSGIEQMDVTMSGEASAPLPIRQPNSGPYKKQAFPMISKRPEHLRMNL
Cyclin-dependent kinase 1 (Homo sapiens), sequence (P06493 whole entry, looked up): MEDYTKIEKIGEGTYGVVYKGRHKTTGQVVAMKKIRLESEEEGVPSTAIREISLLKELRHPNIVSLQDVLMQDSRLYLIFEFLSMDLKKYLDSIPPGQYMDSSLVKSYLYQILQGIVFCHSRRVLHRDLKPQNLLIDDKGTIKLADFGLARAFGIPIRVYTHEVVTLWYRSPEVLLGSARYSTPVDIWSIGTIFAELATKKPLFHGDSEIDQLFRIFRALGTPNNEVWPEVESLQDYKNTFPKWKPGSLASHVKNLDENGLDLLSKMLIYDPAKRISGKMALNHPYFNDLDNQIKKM
High affinity nerve growth factor receptor (Homo sapiens), sequence (P04629 33-796 limits assumed): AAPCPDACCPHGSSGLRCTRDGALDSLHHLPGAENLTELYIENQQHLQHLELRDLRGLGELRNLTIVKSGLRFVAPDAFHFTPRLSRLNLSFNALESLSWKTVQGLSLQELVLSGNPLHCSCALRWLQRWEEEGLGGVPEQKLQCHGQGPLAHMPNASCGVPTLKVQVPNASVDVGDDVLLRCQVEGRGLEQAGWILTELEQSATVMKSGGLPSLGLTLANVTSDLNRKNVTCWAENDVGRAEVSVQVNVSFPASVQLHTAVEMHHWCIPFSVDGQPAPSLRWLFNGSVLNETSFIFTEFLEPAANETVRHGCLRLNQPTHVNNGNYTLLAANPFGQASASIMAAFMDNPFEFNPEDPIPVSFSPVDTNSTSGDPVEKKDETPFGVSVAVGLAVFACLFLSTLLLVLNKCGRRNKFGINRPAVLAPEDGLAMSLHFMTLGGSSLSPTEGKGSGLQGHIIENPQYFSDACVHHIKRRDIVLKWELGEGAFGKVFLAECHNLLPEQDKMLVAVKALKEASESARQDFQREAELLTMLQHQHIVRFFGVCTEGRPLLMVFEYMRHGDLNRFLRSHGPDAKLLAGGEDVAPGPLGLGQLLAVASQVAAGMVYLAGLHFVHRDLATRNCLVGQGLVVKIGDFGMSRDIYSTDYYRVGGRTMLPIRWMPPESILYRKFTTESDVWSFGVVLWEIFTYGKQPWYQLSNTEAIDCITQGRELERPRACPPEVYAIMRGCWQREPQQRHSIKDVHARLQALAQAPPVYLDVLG
Mitogen-activated protein kinase 1 (Homo sapiens), sequence (P28482 whole entry): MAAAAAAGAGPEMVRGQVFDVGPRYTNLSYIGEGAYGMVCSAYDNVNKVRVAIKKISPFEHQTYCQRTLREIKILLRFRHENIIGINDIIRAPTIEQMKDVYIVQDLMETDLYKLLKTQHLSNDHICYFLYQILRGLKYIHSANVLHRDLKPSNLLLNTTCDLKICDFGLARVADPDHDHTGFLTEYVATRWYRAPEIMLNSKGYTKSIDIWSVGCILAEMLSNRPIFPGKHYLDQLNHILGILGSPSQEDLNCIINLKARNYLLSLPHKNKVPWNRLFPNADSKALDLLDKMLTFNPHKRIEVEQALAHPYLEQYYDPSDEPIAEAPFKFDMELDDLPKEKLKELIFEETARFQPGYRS
Tyrosine-protein kinase Lyn (Homo sapiens), sequence (P07948 2-512 limits assumed): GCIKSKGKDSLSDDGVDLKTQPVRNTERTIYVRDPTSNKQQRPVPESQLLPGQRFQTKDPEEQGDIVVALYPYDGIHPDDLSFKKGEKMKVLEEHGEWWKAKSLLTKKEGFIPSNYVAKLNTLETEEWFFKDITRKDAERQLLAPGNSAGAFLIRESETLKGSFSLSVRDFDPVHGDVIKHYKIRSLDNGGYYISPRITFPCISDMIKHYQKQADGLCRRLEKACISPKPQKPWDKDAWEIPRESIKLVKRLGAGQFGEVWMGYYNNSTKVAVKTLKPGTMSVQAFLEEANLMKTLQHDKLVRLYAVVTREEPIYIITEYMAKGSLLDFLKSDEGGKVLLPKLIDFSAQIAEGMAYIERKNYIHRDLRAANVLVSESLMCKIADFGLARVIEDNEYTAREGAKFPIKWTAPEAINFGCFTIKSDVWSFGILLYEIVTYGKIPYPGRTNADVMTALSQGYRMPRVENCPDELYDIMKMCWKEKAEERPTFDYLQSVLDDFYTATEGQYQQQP

Compound	inhibition [1] [%]	inhibition [2] [%]	inhibition [3] [%]	inhibition [4] [%]	inhibition [5] [%]	inhibition [6] [%]	inhibition [7] [%]	inhibition [8] [%]	inhibition [9] [%]	inhibition [10] [%]	inhibition [11] [%]	inhibition [12] [%]
Cc1cccc(N(C)c2cc(Nc3cccc(C(=O)NCc4ccc(N(C)C)cc4)c3)ncn2)c1	0	1	3	0	9	1	8	3	3	0	3	11
CN(C)CC(C)(C)CNC(=O)C1CCN(c2cc(N3CCOCC3)nc(N)n2)CC1	0	8	3	0	7	8	7	0	21	0	6	0
CC(=O)CCCCC(=O)N1CCN(c2nccc(Oc3cccc(C)c3)n2)CC1	0	4	3	0	3	10	0	0	11	1	3	0
Cc1cccc(N(C)c2cc(N3CCN(CC(=O)Nc4nc(-c5ccccc5)cs4)CC3)ncn2)c1	0	1	22	0	2	2	8	0	0	3	3	0
CC(=O)N1CCN(C(=O)c2cccc(Nc3cc(N(C)c4cccc(C)c4)ncn3)c2)CC1	0	2	1	0	29	9	12	0	21	0	4	15
COc1ccc(-c2noc(CN3CCN(c4cc(Nc5cccc(O)c5)ncn4)CC3)n2)cc1	0	2	5	0	3	6	7	1	0	0	12	9
CN(C)CC(C)(C)CNC(=O)c1cccc(Nc2nccc(Nc3ccc4ncsc4c3)n2)c1	5	7	97	12	75	24	75	13	86	0	18	91
CN(CCc1ccccn1)C(=O)c1cccc(Nc2nccc(Nc3ccc4ncsc4c3)n2)c1	0	0	78	1	48	12	56	0	80	1	19	28
O=C(NCc1cccnc1)c1cccc(-c2ccc(Nc3ccc4ncsc4c3)nn2)c1	0	6	48	16	48	0	0	40	49	6	79	41
Nc1nc(N2CCOCC2)cc(N2CCC(C(=O)NCc3cccs3)CC2)n1	0	1	15	0	7	14	9	0	11	0	7	0
COc1cccc(Nc2cc(Nc3cccc(C(=O)NCCCn4ccnc4)c3)nc(N)n2)c1	2	5	16	13	2	2	7	1	6	0	14	11
Cc1cccc(N(C)c2cc(N3CCN(C(=O)Cc4c[nH]c5ccccc45)CC3)ncn2)c1	0	4	16	0	6	10	2	5	5	0	7	0
COc1cccc(Nc2cc(N3CCC[C@H]3C(=O)NCCN3CCCCC3)nc(N)n2)c1	0	3	7	0	8	12	8	0	0	0	14	0
